Test results from ChEMBL document CHEMBL1134377, “New synthesis of benzo-delta-carbolines, cryptolepines, and their salts: in vitro cytotoxic, antiplasmodial, and antitrypanosomal activities of delta-carbolines, benzo-delta-carbolines, and cryptolepines” (J Med Chem, 2001).
Where a name gives a salt, the structure may show the parent alone.

Tests used:
Plasmodium falciparum [1] = experiment: Antiplasmodial activity against chloroquine-resistant Plasmodium falciparum K1; format: functional, organism-based
Method in brief: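 K1 strain kept in continuous culture on human erythrocytes. Asynchronous cultures (1% parasitemia, 1% final hematocrit) exposed to serial dilutions of drug (DMSO stocks; final DMSO ≤0.2%) for 24 h at 37 °C. 0.5 µCi [3H]hypoxanthine per well was then added for a further 24 h. Inhibition is incorporation versus untreated controls on the same plate. IC50 taken from concentration-response curves, mean ± SD of several independent experiments.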

Trypanosoma cruzi [2] = experiment: Antitrypanosomal activity against Trypanosoma cruzi amastigotes; format: functional, organism-based
Trypanosoma cruzi [3] = experiment: Index of selectivity was determined in Trypanosoma cruzi; format: functional
Method in brief: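 Ratio of IC50 on L6 cells to IC50 on intracellular amastigote proliferation of T. cruzi.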

L6 = experiment: In vitro cytotoxicity against L6 cells; format: functional, cell-based, Rattus norvegicus
Trypanosoma cruzi [4] = experiment: Antitrypanosomal activity against (Trypanosoma cruzi) trypomastigotes (concentration of compound tested on trypomastigote motility); format: functional, organism-based
Method in brief: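 Tulahuen LacZ clone 4 trypomastigotes harvested from infected murine L6 muscle cell cultures; 2-fold drug dilutions from 200 to 1.5 µM, 48 h; motility scored by microscopy; value is concentration with no detectable motility effect, mean of 2 independent experiments.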

Trypanosoma cruzi [5] = experiment: Antitrypanosomal activity against Trypanosoma cruzi epimastigotes; format: functional, organism-based
Plasmodium falciparum [6] = experiment: Selectivity index against Plasmodium falciparum; format: functional
[7] = In vitro cell survival assay on cancer KB cell lines; format: functional, cell-based, Homo sapiens
Method in brief: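 KB oral epidermoid carcinoma cells in MEM with 10% FCS, 25 000 cells/well; serial dilutions (DMSO or water) added at plating; 3 days at 37 °C, 5% CO2; viability by neutral red uptake 8-16 h, SDS lysis, absorbance 540 nm.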

[8] = In vitro cytotoxicity against L6 cells

SMILES	IC50 (Plasmodium falciparum [1]; Plasmodium falciparum) [µM]	IC50 (Trypanosoma cruzi [2]; Trypanosoma cruzi) [µM]	IS (Trypanosoma cruzi [3])	IC50 (L6; Rattus norvegicus, L6) [µM]	IC50 (Trypanosoma cruzi [4]; Trypanosoma cruzi) [µM]	IC50 (Trypanosoma cruzi [5]; Trypanosoma cruzi) [µM]	IS (Plasmodium falciparum [6])	IC50 ([7]; Homo sapiens, KB) [µM]	IC50 ([7]; kb) [µM]	IC50 [8] [µM]	IC50 (Plasmodium falciparum [1]) [µM]	IC50 (Trypanosoma cruzi [2]) [µM]	IC50 (L6; l6) [µM]	IC50 (Trypanosoma cruzi [4]) [µM]	IC50 (Trypanosoma cruzi [5]) [µM]
c1csc(-c2cnc3c(c2)[nH]c2ccccc23)c1	16.8	8.4	6.4	54	200	6.8	3.2	–	–	–	–	–	–	–	–
C[n+]1c2ccccc2cc2[nH]c3ccccc3c21.O=S(=O)([O-])C(F)(F)F	0.33	0.125	64.8	8.1	50	1.3	24.5	–	–	–	–	–	–	–	–
CC(C)c1c2nc3ccccc3c-2n(C)c2ccccc12	2.2	–	–	23.8	–	–	10.6	6.5	–	–	–	–	–	–	–
Cc1c2nc3ccccc3c-2n(C)c2ccccc12	0.101	–	–	3.7	–	–	41.9	0.53	–	–	–	–	–	–	–
CCc1c2nc3ccccc3c-2[nH]c2ccccc12	30.9	5.7	3.8	21.5	6.25	2.8	0.7	40	–	–	–	–	–	–	–
CC(C)c1c2ccccc2[n+](C)c2c1[nH]c1ccccc12.O=S(=O)([O-])C(F)(F)F	1.3	3.3	4.6	15.1	12.5	0.73	12.6	–	6.4	–	–	–	–	–	–
Cc1c2ccccc2[n+](C)c2c1[nH]c1ccccc12	–	–	–	–	–	–	–	0.42	–	–	–	–	–	–	–
Cc1c2nc3ccccc3c-2[nH]c2ccccc12	74.6	4.7	4	18.9	25	3.9	0.25	40	–	–	–	–	–	–	–
c1ccc2nc(-c3cc[nH]c4c5ccccc5nc3-4)ccc2c1	16.3	6.4	6.5	41.6	100	26.4	2.6	–	–	–	–	–	–	–	–
CCc1c2ccccc2[n+](C)c2c1[nH]c1ccccc12	–	–	–	–	–	–	–	1.5	–	–	–	–	–	–	–
c1ccc(-c2cc[nH]c3c4ccccc4nc2-3)cc1	38.5	11.9	1.2	14.3	25	11.1	0.4	–	–	–	–	–	–	–	–
c1ccc2c(c1)[nH]c1cccnc12	104	23.5	9.7	229	100	23.2	2.2	–	–	–	–	–	–	–	–
c1ccc(-c2c[nH]c3c4ccccc4nc-3c2-c2ccccc2)cc1	259	108	>1.5	> 156	100	> 312	>0.6	–	–	–	–	–	–	–	–
Oc1ccc2[nH]c3cccnc3c2c1	56.5	122	1.9	235	200	129	4.2	–	–	–	–	–	–	–	–
Cc1c2ccccc2[n+](C)c2c1[nH]c1ccccc12.O=S(=O)([O-])C(F)(F)F	0.062	0.074	18.9	1.4	12.5	0.3	22.5	–	0.57	–	–	–	–	–	–
Cc1cc[nH]c2c3ccccc3nc1-2	45.6	10.4	7.9	82.4	100	6.6	1.8	–	–	–	–	–	–	–	–
Clc1c2nc3ccccc3c-2[nH]c2ccccc12	74.6	6.7	6.4	–	50	6.3	1.7	–	–	43.2	–	–	–	–	–
c1csc(-c2ccnc3c2[nH]c2ccccc23)c1	14.8	1.8	1	1.8	200	11.2	0.12	–	–	–	–	–	–	–	–
Cc1c(-c2ccccc2)c[nH]c2c3ccccc3nc1-2	23.6	1.9	11.2	21.3	6.25	2.3	0.9	–	–	–	–	–	–	–	–
c1ccc(-c2cc[nH]c3c4ccccc4nc2-3)nc1	33.1	18.8	4	75.1	25	58.4	2.3	–	–	–	–	–	–	–	–

SMILES	IC50 (Plasmodium falciparum [1]; Plasmodium falciparum) [µM]	IC50 (Trypanosoma cruzi [2]; Trypanosoma cruzi) [µM]	IS (Trypanosoma cruzi [3])	IC50 (L6; Rattus norvegicus, L6) [µM]	IC50 (Trypanosoma cruzi [4]; Trypanosoma cruzi) [µM]	IC50 (Trypanosoma cruzi [5]; Trypanosoma cruzi) [µM]	IS (Plasmodium falciparum [6])	IC50 ([7]; Homo sapiens, KB) [µM]	IC50 ([7]; kb) [µM]	IC50 [8] [µM]	IC50 (Plasmodium falciparum [1]) [µM]	IC50 (Trypanosoma cruzi [2]) [µM]	IC50 (L6; l6) [µM]	IC50 (Trypanosoma cruzi [4]) [µM]	IC50 (Trypanosoma cruzi [5]) [µM]
c1ccc(-c2c3nc4ccccc4c-3[nH]c3ccccc23)cc1	–	–	–	–	–	–	–	> 100	–	–	–	–	–	–	–
CC(C)c1c2ccccc2[n+](C)c2c1[nH]c1ccccc12	–	–	–	–	–	–	–	9.25	–	–	–	–	–	–	–
C[n+]1cccc2[nH]c3ccccc3c21.[Cl-]	1.6	192	>1	> 230	200	428	> 138	–	–	–	–	–	–	–	–
Cn1cccc2nc3ccccc3c1-2	2.2	258	>1	> 220	200	> 550	>100	–	–	–	–	–	–	–	–
Nc1ccccc1-c1c[nH]c2c3ccccc3nc-2c1	29.3	11.2	1.3	14.3	50	10.4	0.5	–	–	–	–	–	–	–	–
c1ccc(-c2c[nH]c3c4ccccc4nc-3c2)nc1	22.1	20.8	9.8	204	50	49.8	9.2	–	–	–	–	–	–	–	–
Cn1c2c3ccccc3nc-2c(-c2ccccc2)c2ccccc21	1.1	0.34	16.6	5.5	1.5	0.23	5.5	0.75	–	–	–	–	–	–	–
c1ccc(-c2c[nH]c3c4ccccc4nc-3c2)cc1	129	8.6	4.3	37.2	200	–	0.3	–	–	–	–	–	–	–	–
CCc1cc[nH]c2c3ccccc3nc1-2	66.8	12.2	3.7	44.9	50	21.4	0.7	–	–	–	–	–	–	–	–
Nc1ccccc1-c1cc[nH]c2c3ccccc3nc1-2	23.9	18.9	0.9	16.2	50	34.4	0.7	–	–	–	–	–	–	–	–
CC(C)c1c2nc3ccccc3c-2[nH]c2ccccc12	–	–	–	–	–	–	–	57	–	–	–	–	–	–	–
O=C(c1c2nc3ccccc3c-2[nH]c2ccccc12)c1c2nc3ccccc3c-2[nH]c2ccccc12	6.4	5.7	2.7	15.2	100	> 200	2.4	–	–	–	–	–	–	–	–
CCc1c2ccccc2[n+](C)c2c1[nH]c1ccccc12.O=S(=O)([O-])C(F)(F)F	0.48	0.39	17.4	6.8	50	0.34	14.1	–	–	–	–	–	–	–	–
C[n+]1cccc2[nH]c3ccccc3c21.O=S(=O)([O-])C(F)(F)F	–	–	>1	–	–	–	>100	–	–	–	1.5	199	> 150	100	> 300
CCc1c2nc3ccccc3c-2n(C)c2ccccc12	1.1	0.18	33	5.9	6.25	3.2	5.5	0.7	–	–	–	–	–	–	–
c1ccc2nc(-c3c[nH]c4c5ccccc5nc-4c3)ccc2c1	14.2	3.3	6.9	22.7	–	18.6	1.6	–	–	–	–	–	–	–	–
C[n+]1c2ccccc2c(-c2ccccc2)c2[nH]c3ccccc3c21.O=S(=O)([O-])C(F)(F)F	1.1	0.88	7.7	6.8	12.5	0.54	6.2	–	–	–	–	–	–	–	–
C[n+]1c2ccccc2cc2[n-]c3ccccc3c21 [CRYPTOLEPINE HYDROCHLORIDE]	–	–	–	–	–	–	–	–	1.75	–	–	–	–	–	–
C[n+]1c2ccccc2cc2[n-]c3ccccc3c21 [CRYPTOLEPINE]	–	–	–	–	–	–	–	1.5	–	–	–	–	–	–	–
c1ccc2nc3c(cc2c1)[nH]c1ccccc13 [QUINDOLINE]	36.2	14.2	3.4	48.6	50	8.7	1.3	45	–	–	–	–	–	–	–
